The source made the active and inactive calls. The calls are words filed in the database; no cut-off is given here.
Tests used:
P2X purinoceptor 7 = molecular target: T1, P2X purinoceptor 7 (Rattus norvegicus, UniProt Q64663); assay: Antagonist activity against rat P2X7 receptor expressed in Xenopus laevis oocyte assessed as inhibition of […] inward current by two-electrode voltage-clamp electrophysiology; assay type: functional
T1 sequence (Q64663 whole entry): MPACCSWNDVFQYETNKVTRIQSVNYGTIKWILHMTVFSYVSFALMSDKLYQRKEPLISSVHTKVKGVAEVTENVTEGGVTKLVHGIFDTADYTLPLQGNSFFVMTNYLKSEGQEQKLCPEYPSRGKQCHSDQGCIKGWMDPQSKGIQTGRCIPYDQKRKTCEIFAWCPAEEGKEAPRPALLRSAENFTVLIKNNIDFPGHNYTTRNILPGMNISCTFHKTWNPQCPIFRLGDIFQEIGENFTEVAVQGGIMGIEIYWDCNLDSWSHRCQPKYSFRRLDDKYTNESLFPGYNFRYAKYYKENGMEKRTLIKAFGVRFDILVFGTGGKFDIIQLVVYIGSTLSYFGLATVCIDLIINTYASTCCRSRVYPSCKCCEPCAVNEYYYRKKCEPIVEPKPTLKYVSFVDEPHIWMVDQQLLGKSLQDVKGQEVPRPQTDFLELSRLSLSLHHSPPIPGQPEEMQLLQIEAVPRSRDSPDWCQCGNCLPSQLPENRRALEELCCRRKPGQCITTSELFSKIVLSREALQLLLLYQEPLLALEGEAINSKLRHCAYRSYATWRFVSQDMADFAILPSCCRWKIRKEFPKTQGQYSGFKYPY

P2X purinoceptor 3 = molecular target: T2, P2X purinoceptor 3 (Rattus norvegicus, UniProt P49654); assay: Antagonist activity against rat P2X3 receptor expressed in Xenopus laevis oocyte assessed as inhibition of alpha, beta-meATP-induced inward current by two-electrode voltage-clamp electrophysiology; assay type: functional
T2 sequence (P49654 whole entry): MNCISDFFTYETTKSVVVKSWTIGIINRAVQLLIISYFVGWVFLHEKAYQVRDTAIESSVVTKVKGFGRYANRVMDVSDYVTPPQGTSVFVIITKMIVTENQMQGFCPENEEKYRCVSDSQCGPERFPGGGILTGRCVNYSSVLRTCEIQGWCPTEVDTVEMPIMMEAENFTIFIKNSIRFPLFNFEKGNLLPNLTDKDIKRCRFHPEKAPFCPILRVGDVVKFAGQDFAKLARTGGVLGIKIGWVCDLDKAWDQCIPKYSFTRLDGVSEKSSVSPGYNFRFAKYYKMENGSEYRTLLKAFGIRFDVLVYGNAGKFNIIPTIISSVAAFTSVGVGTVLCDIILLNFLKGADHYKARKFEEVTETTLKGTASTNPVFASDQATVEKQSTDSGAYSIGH

P2Y purinoceptor 2 = P2Y purinoceptor 2 (Homo sapiens, UniProt P41231); assay: Antagonist activity against human P2Y2 receptor expressed in 1321N1 astrocytoma cells by calcium mobilization assay; assay type: functional, cell-based
Outline: (§1)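 Astrocytoma cell lines stably transfected with human P2Y2, human P2Y4 or rat P2Y6 receptor. Inhibition of receptor-mediated intracellular calcium mobilization was measured.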

P2X purinoceptor 1 = molecular target: T3, P2X purinoceptor 1 (Rattus norvegicus, UniProt P47824); assay: Antagonist activity against rat P2X1 receptor expressed in Xenopus laevis oocyte assessed as inhibition of alpha, beta-meATP-induced inward current by two-electrode voltage-clamp electrophysiology; assay type: functional
T3 sequence (P47824 whole entry): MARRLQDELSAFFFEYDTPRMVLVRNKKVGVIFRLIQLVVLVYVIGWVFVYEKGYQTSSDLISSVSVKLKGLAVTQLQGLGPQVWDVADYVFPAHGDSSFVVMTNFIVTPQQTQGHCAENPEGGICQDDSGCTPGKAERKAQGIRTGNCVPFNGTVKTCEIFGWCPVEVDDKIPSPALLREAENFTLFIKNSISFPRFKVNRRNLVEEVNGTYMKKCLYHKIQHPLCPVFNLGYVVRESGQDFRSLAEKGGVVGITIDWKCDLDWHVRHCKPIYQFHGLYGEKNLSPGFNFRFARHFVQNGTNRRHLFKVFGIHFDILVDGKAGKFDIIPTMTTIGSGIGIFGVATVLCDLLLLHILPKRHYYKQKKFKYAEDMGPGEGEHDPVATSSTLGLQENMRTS

[1] = Selectivity ratio of IC50 for rat P2X2 receptor to IC50 for rat P2X7 receptor
P2Y purinoceptor 4 = P2Y purinoceptor 4 (Homo sapiens, UniProt P51582); assay: Antagonist activity against human P2Y4 receptor expressed in 1321N1 astrocytoma cells by calcium mobilization assay; assay type: functional, cell-based; outline: as §1
[2] = Selectivity ratio of IC50 for rat P2X2 receptor to IC50 for rat P2X2/3 receptor
P2X purinoceptor 4 = molecular target: T4, P2X purinoceptor 4 (Rattus norvegicus, UniProt P51577); assay: Antagonist activity against rat P2X4 receptor expressed in Xenopus laevis oocyte assessed as inhibition of ATP-induced inward current by two-electrode voltage-clamp electrophysiology
T4 sequence (P51577 whole entry): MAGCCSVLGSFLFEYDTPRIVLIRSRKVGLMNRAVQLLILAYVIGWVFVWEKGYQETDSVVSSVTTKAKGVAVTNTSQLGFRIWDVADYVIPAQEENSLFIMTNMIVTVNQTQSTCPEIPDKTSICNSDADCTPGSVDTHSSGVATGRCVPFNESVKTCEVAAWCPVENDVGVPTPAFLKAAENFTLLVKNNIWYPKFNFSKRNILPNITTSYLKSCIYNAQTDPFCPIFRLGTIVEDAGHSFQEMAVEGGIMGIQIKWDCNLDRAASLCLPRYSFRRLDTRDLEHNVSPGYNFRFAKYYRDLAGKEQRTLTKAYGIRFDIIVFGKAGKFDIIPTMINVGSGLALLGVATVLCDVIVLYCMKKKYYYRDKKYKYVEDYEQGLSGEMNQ

[3] = molecular target: P2Y purinoceptor 6 (Rattus norvegicus) (UniProt Q63371); assay: Antagonist activity against rat P2Y6 receptor expressed in 1321N1 astrocytoma cells by calcium mobilization assay
[4] = Selectivity ratio of IC50 for rat P2X2 receptor to IC50 for rat P2X3 receptor
[5] = Selectivity ratio of IC50 for rat P2X2 receptor to IC50 for rat P2X4 receptor
P2X2/P2X3 receptor = molecular target: T5, P2X2/P2X3 receptor (Rattus norvegicus, UniProt P49653+P49654); assay: Antagonist activity against rat P2X2/3 receptor expressed in Xenopus laevis oocyte assessed as inhibition of alpha, beta-meATP-induced inward current by two-electrode voltage-clamp electrophysiology; assay type: functional
T5 sequence (P49653 whole entry): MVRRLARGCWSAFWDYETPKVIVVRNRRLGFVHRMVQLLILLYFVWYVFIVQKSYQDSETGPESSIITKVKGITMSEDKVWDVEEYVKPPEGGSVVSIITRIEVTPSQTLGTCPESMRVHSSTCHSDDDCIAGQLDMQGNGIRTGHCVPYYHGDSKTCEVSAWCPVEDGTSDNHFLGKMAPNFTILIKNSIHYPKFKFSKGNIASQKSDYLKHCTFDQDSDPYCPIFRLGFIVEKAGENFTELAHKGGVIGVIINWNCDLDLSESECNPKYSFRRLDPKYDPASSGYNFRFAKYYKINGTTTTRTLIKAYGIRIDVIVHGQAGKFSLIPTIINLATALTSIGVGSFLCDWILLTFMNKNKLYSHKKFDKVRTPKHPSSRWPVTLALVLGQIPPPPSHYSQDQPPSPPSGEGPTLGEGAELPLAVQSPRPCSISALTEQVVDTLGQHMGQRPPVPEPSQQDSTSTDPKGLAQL
T5 sequence (P49654 whole entry): T2 sequence (P49654 whole entry)
Outline: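 Heteromer formed by injecting rP2X2 and rP2X3 cRNA at 1:2 (w/w). Agonist 1 μM α,β-meATP, applied repeatedly to keep homomeric P2X3 desensitized. Same steady-state coapplication protocol in Ca-free Mg-ORi. IC50 from a Hill fit to pooled data from 5-7 experiments.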

[6] = Selectivity ratio of IC50 for rat P2X2 receptor to IC50 for rat P2X1 receptor
P2X purinoceptor 2 [7] = molecular target: T6, P2X purinoceptor 2 (Rattus norvegicus, UniProt P49653); assay: Antagonist activity against rat P2X2 receptor expressed in Xenopus laevis oocyte assessed as inhibition of ATP-induced inward current by two-electrode voltage-clamp electrophysiology
T6 sequence (P49653 whole entry): T5 sequence (P49653 whole entry)

[8] = molecular target: T7, P2X purinoceptor 2 (Rattus norvegicus) (UniProt P49653); assay: Antagonist activity against rat P2X2 receptor expressed in Xenopus laevis oocyte assessed as maximum current amplitude by two-electrode voltage-clamp electrophysiology; assay type: functional
T7 sequence (whole entry): T5 sequence (P49653 whole entry)
Outline: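 Rat P2X2-expressing oocytes were voltage-clamped in Mg-ORi. Test compound at 100 nM was coapplied with 10 μM ATP. Current amplitude was expressed as a percentage of the current elicited by ATP alone (set at 100%).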

[9] = molecular target: T7, P2X purinoceptor 2 (Rattus norvegicus); assay: Antagonist activity against rat P2X2 receptor expressed in Xenopus laevis oocyte assessed as potentiation of ATP-induced inward current at 100 nM by two-electrode voltage-clamp electrophysiology
P2X purinoceptor 2 [10] = molecular target: T6, P2X purinoceptor 2; assay: Positive modulator activity against rat P2X2 receptor expressed in Xenopus laevis oocyte assessed as maximum ATP-induced inward current by two-electrode voltage-clamp electrophysiology in presence of 10 uM ATP
P2X purinoceptor 2 [11] = molecular target: T6, P2X purinoceptor 2; assay: Antagonist activity against rat P2X2 receptor expressed in Xenopus laevis oocyte assessed as inhibition of […] inward current by two-electrode voltage-clamp electrophysiology; assay type: functional
Outline: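 Rat P2X2 or P2X4 cRNA was injected into collagenase-defolliculated Xenopus oocytes, which were kept at 19°C in ORi. Two-electrode voltage clamp was run 2-3 days later with perfusion in calcium-free Mg-ORi. 10 μM ATP was applied until steady-state current, then coapplied with incrementally larger test concentrations, with ATP-alone washout between. Inhibition was taken from the stationary current ratio, and IC50 from a Hill fit to pooled data.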

P2Y purinoceptor 12 = P2Y purinoceptor 12 (Homo sapiens, UniProt Q9H244); assay: Displacement of [3H]PSB0413 from human platelet P2Y12 receptor
Chain of P2Y purinoceptor 12 (Q9H244 whole entry): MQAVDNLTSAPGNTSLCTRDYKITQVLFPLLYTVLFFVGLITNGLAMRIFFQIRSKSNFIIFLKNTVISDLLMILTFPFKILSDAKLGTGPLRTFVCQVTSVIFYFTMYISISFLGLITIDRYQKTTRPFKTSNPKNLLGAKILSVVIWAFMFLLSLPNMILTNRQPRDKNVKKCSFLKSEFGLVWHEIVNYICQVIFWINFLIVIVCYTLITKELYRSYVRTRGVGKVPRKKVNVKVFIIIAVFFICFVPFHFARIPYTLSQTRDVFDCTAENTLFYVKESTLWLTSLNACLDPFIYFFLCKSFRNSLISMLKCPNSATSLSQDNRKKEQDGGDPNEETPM

Chain of P2Y purinoceptor 2 (P41231 whole entry): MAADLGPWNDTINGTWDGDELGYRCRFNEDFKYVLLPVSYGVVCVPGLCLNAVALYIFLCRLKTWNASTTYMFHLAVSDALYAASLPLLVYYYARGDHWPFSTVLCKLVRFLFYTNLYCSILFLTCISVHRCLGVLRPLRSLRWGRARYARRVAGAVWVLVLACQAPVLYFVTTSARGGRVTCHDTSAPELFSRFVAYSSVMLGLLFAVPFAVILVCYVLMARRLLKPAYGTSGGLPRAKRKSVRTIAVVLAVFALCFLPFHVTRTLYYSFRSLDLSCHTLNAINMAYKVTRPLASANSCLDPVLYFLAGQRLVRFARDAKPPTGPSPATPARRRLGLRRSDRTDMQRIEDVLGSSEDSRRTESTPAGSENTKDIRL
Chain of P2Y purinoceptor 4 (P51582 whole entry): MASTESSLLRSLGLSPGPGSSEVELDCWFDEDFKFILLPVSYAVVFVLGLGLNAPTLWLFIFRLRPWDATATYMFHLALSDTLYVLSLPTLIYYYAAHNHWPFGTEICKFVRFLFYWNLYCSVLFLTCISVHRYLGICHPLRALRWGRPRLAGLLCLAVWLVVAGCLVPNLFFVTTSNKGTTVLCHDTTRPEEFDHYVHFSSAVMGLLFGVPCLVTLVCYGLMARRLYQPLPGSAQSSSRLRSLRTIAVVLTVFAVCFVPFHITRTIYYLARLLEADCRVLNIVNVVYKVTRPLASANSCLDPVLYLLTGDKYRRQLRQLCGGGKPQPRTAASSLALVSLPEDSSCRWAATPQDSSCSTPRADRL

SMILES | IC50 (P2Y purinoceptor 2) [µM] | IC50 (P2Y purinoceptor 4) [µM] | IC50 (P2X purinoceptor 4) [µM] | IC50 [3] [µM] | IC50 (P2X purinoceptor 2 [7]) [µM] | potentiation % [9] [%] | other results
Nc1c(S(=O)(=O)O)cc(Nc2ccc(S(=O)(=O)O)c(Nc3nc(Cl)nc(Cl)n3)c2)c2c1C(=O)c1ccccc1C2=O | 10 | > 10 | > 10 | > 10 | 0.079 | – | IC50 (P2X purinoceptor 7): > 10 µM; IC50 (P2X purinoceptor 3): 0.494 µM; IC50 (P2X purinoceptor 1): 0.422 µM; IC50 [1]: > 0.12 µM; IC50 [2]: 0.0132 µM; IC50 [4]: 0.0053 µM; IC50 [5]: > 0.12 µM; IC50 (P2X2/P2X3 receptor): 1.04 µM; IC50 [6]: 0.0062 µM
Nc1c(S(=O)(=O)O)cc(Nc2cccc(Oc3ccccc3)c2)c2c1C(=O)c1ccccc1C2=O | 10 | – | – | 4.56 | – | 132 | Activity [8]: Active; EC50 (P2X purinoceptor 2 [10]): 0.489 µM
Nc1c(S(=O)(=O)O)cc(Nc2ccc(Nc3ccccc3)c(S(=O)(=O)O)c2)c2c1C(=O)c1ccccc1C2=O | – | – | – | – | – | 110 | –
Nc1c(S(=O)(=O)O)cc(Nc2ccc(Nc3nc(Cl)nc(Nc4cccc(S(=O)(=O)O)c4)n3)c(S(=O)(=O)O)c2)c2c1C(=O)c1ccccc1C2=O [RB 2] | – | – | – | 4.34 | 4 | – | IC50 (P2X purinoceptor 2 [11]): 39.8 µM; Ki (P2Y purinoceptor 12): 0.68 µM
Cc1cc(/N=N/c2ccc(S(=O)(=O)O)cc2S(=O)(=O)O)c(COP(=O)(O)O)c(C=O)c1O | – | – | – | – | 4 | – | IC50 (P2X purinoceptor 2 [11]): 39.8 µM
Nc1c(S(=O)(=O)O)cc(Nc2ccc(Nc3nc(Cl)nc(Cl)n3)cc2)c2c1C(=O)c1ccccc1C2=O | 12.1 | 10 | > 10 | 10 | 0.117 | – | –
Nc1ncnc2c1ncn2[C@@H]1O[C@H](COP(=O)(O)OP(=O)(O)OP(=O)(O)O)[C@H]2OC3(O[C@H]21)C([N+](=O)[O-])=CC(=[N+]([O-])[O-])C=C3[N+](=O)[O-] (stereo not given in full) [TNP-ATP SODIUM] | – | – | – | – | 4 | – | IC50 (P2X purinoceptor 2 [11]): 39.8 µM
COc1nc(Cl)nc(Nc2ccc(Nc3cc(S(=O)(=O)O)c(N)c4c3C(=O)c3ccccc3C4=O)cc2S(=O)(=O)O)n1 | 24.2 | > 10 | > 10 | > 10 | 0.582 | – | –

More lines, main results first:

IC50 (P2Y purinoceptor 2) [µM] | IC50 (P2Y purinoceptor 4) [µM] | IC50 (P2X purinoceptor 4) [µM] | IC50 [3] [µM] | IC50 (P2X purinoceptor 2 [7]) [µM] | potentiation % [9] [%] | SMILES | other results
> 10 | > 10 | – | > 10 | – | 120 | Nc1c(S(=O)(=O)O)cc(Nc2cccc(Cc3ccccc3)c2)c2c1C(=O)c1ccccc1C2=O | –
10 | 10 | > 10 | > 10 | 0.623 | – | COc1cccc(Nc2cc(S(=O)(=O)O)c(N)c3c2C(=O)c2ccccc2C3=O)c1 | Ki (P2Y purinoceptor 12): 10 µM
– | – | – | – | – | 106 | Cc1cc(C)cc(Nc2cc(S(=O)(=O)O)c(N)c3c2C(=O)c2ccccc2C3=O)c1 | –
10 | > 10 | > 10 | 3.92 | 0.8 | – | Cc1cccc(Nc2cc(S(=O)(=O)O)c(N)c3c2C(=O)c2ccccc2C3=O)c1 | Ki (P2Y purinoceptor 12): 10 µM

Reference: ChEMBL document CHEMBL1671813, “Discovery of potent competitive antagonists and positive modulators of the P2X2 receptor” (J Med Chem, 2011)
